The target of data set [1] is phosphorylated chicken gizzard smooth muscle myosin (Gallus gallus, UniProt P10587). The data set is described as follows: Steady-state actin-activated Mg2+ ATPase inhibition, smooth muscle myosin. The format is biochemical. In short, it runs like this:
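Chicken gizzard smooth muscle myosin was fully phosphorylated (checked by urea gel), never frozen, and used within 2–3 weeks. It was run at 0.2 mg/mL final with 32 μM rabbit F-actin at 30 °C in MOPS pH 7.0, 50 mM NaCl, 0.1 mM EGTA, 5 mM MgCl2, 2 mM ATP, 1 mM DTT. DMSO was 2%, with dilutions from a 25 mM stock. IC50 is the half-maximal drop in steady-state ATPase.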

The conditions of data set [2]: ref [25], cited from earlier work.
Another data set has as its system BEAS-2B, MCF-7 and A549. As to conditions: normal human cell line BEAS-2B and cancer cell lines MCF-7 and A549; ref [41]; cited from earlier work.
The test system of data set [3] is NM-IIB (cytokinesis in Cos-7 cells). Briefly: Cytokinesis inhibition in Cos-7 cells. The following applies: 24 h, 37 °C. The class given is cell-based. In short, it runs like this: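 Cos-7 cells (4,000/well) were pre-grown 24 h, then exposed 24 h at 37 °C, 5% CO2 to test compound at 40 μM final in 1% DMSO. Controls were 1% DMSO and media (negative), plus para-aminoblebbistatin 20 μM and (−)-blebbistatin 10 μM (positive). Staining was fluorescein diacetate, Hoechst 33342 and propidium iodide for 10 min. N/C is Hoechst nuclei (excluding PI-positive) per FDA-stained cell. Triplicate wells, ≥2 experiments, ≥600 cells/well.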

Data set [4] addresses T1, fast rabbit skeletal myosin (Oryctolagus cuniculus, UniProt Q28641). The following applies: previously reported ketimines; favoured isoform; ref [25]; cited from earlier work.
The target of data set [5] is T1, fast rabbit skeletal myosin. Briefly: Steady-state actin-activated Mg2+ ATPase inhibition, skeletal myosin. The class given is biochemical. As to conditions: cardiac IC50 (x) / skeletal IC50 (y). In short, it runs like this:
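Rabbit psoas skeletal myosin (unphosphorylated, 0.1 mg/mL final) with rabbit psoas F-actin (32 μM) at 30 °C, pH 7.0 MOPS buffer (50 mM NaCl, 0.1 mM EGTA, 5 mM MgCl2, 2 mM ATP, 1 mM DTT), 2% DMSO. IC50 taken as half-maximal reduction of steady-state rate. Selectivity is cardiac IC50 (bovine left-ventricle myosin, 0.5 mg/mL) divided by skeletal IC50.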

The conditions of data set [6]: 99:1 (v/v) PBS/methanol, room temperature; ref [25]; cited from earlier work.

Like-named read-outs stand apart in the source and are kept apart here.

For orientation: IC50 means the point on the concentration scale where inhibition reaches its midpoint.

Chain of phosphorylated chicken gizzard smooth muscle myosin (P10587 2-1979 limits assumed): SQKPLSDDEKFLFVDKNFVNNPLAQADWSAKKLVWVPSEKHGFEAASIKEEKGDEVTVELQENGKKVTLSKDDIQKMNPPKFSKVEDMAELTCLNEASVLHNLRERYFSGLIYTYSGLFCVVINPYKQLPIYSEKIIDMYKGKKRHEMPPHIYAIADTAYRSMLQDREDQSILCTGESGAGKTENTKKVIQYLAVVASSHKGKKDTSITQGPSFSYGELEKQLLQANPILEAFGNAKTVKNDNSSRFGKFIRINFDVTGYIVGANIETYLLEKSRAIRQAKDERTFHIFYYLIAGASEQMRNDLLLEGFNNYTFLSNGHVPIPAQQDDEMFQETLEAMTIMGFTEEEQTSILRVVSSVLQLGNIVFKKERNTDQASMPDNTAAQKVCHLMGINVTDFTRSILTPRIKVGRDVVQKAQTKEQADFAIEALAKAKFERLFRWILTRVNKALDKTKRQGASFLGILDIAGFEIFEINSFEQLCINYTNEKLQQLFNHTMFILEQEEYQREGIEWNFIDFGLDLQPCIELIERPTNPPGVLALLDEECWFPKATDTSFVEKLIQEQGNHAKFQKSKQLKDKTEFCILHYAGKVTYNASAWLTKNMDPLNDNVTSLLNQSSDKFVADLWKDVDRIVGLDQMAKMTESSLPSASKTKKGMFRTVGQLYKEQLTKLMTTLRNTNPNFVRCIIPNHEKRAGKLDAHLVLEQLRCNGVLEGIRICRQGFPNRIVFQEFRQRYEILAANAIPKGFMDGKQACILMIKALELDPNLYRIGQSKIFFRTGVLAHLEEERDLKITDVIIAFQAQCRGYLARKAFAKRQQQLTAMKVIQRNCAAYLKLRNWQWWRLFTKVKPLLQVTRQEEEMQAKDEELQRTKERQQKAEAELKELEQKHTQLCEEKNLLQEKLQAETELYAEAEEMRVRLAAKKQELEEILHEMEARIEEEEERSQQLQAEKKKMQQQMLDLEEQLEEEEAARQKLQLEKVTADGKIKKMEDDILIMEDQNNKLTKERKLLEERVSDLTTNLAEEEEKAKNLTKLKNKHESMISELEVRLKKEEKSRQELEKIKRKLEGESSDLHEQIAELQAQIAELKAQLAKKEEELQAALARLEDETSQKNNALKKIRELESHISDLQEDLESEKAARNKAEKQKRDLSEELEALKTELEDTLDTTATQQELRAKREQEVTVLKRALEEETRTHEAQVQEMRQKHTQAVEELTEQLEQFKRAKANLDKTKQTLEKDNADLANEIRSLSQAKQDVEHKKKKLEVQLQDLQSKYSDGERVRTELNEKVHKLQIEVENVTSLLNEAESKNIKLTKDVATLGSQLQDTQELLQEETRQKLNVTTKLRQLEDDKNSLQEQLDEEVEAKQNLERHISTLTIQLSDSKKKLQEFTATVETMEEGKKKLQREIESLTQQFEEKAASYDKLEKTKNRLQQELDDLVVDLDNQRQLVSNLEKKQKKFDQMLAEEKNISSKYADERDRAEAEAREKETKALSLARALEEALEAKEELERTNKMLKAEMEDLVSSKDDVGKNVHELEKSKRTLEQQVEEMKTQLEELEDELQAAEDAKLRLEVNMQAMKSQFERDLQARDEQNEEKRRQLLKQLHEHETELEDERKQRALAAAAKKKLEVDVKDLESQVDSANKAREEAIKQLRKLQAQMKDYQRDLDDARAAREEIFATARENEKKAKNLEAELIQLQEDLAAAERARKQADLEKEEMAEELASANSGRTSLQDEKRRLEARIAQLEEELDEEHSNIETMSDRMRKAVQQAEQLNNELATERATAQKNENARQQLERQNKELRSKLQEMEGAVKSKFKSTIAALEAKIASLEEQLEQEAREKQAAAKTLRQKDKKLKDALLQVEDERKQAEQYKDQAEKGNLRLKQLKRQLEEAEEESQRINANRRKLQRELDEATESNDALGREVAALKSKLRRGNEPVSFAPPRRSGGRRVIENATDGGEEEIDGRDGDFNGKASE
T1 sequence (Q28641 whole entry, canonical isoform): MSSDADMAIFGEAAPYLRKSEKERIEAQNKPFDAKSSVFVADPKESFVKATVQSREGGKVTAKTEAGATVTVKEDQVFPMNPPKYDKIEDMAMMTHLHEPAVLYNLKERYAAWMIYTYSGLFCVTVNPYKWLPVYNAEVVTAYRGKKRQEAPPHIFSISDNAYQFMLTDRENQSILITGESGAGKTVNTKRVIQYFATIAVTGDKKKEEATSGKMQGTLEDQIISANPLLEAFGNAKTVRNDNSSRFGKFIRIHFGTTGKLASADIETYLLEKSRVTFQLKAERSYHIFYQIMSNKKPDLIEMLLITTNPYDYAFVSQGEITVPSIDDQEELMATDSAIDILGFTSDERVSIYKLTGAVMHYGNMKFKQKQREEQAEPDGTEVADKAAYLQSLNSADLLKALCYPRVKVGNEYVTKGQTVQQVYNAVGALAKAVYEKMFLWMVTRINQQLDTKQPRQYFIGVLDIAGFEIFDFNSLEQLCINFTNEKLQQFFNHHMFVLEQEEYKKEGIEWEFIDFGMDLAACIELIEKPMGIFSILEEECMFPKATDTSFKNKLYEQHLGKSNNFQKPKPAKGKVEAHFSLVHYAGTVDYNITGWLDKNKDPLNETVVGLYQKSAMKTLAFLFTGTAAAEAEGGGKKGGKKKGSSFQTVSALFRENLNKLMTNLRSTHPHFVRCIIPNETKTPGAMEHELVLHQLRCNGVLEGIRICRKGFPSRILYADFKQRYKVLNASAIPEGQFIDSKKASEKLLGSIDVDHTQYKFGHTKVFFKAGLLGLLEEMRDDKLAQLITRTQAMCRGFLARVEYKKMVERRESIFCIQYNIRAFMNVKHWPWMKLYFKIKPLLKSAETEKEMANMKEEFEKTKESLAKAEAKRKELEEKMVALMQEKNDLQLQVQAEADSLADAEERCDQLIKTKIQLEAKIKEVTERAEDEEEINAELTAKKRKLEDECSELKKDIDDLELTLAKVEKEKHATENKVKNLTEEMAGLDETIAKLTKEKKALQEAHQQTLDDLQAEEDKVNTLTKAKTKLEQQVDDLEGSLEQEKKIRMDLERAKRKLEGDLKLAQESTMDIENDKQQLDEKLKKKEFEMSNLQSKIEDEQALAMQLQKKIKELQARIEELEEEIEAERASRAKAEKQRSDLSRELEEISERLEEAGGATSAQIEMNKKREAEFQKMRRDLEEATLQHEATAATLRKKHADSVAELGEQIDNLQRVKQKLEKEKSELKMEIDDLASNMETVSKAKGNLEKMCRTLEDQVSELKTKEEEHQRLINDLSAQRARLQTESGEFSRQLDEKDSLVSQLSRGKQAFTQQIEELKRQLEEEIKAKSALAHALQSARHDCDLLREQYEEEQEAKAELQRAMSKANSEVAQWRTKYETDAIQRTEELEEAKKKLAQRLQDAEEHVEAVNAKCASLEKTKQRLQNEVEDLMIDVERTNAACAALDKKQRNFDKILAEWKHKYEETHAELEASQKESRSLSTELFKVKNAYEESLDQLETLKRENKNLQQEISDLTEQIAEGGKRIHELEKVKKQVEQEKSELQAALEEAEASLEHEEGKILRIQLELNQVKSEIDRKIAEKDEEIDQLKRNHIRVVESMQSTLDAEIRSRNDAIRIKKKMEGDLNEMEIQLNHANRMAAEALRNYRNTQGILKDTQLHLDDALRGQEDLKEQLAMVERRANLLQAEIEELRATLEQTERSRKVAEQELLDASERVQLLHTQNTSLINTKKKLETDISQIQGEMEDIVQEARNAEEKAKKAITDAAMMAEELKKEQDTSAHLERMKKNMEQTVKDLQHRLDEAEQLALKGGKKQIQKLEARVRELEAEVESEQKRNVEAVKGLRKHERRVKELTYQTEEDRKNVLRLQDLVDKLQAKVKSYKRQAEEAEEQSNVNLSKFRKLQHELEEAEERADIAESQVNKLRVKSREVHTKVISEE
T1 sequence (P02602 whole entry partner, canonical isoform): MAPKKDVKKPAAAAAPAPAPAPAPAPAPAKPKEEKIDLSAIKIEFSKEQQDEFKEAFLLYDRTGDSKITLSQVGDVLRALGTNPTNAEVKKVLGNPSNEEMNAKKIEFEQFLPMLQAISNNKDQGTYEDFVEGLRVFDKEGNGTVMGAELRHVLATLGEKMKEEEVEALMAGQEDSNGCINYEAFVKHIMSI
T1 sequence (P02608 whole entry partner, canonical isoform): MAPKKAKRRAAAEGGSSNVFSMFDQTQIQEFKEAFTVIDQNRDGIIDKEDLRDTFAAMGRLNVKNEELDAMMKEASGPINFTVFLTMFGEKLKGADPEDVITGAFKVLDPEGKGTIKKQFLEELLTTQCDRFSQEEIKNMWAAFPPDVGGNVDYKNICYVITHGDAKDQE

`COCCC/N=C(\C)c1c(O)c2ccccc2oc1=O` [Analog 5c, 4-Hydroxy-3-(N-(3-methoxypropyl)ethanimidoyl)-2H-chromen-2-one]: the IC50 in data set [1] was not below 100 µM.
`C/C(=N\Cc1ccccc1)c1c(O)c2ccccc2oc1=O` [Analog 2]: in data set [2] (pH 7.4 PBS, 2.5% DMSO), the Kinetic solubility is 100 µM.
On to `COCC/N=C(\C)c1c(O)c2ccccc2oc1=O` [Analog 5a, 4-Hydroxy-3-(N-(2-methoxyethyl)ethanimidoyl)-2H-chromen-2-one], for which the IC50 in data set [1] is not below 100 µM.
As for `COc1ccc(C/N=C(\C)c2c(O)c3ccccc3oc2=O)cc1` [Analog 6b, 4-Hydroxy-3-(N-(4-methoxybenzyl)ethanimidoyl)-2H-chromen-2-one], in data set [1], the IC50 is not below 100 µM. In addition, in the data set with BEAS-2B, MCF-7 and A549, the Cytotoxicity entry is given as “low μM range”. Besides, the “Inhibition of cytokinesis (nuclei to cell ratio, N/C)” value in data set [3] (40 μM) is listed as “did not inhibit cytokinesis”.
With `C/C(=N\CCCOCc1ccc2c(c1)OCO2)c1c(O)c2ccccc2oc1=O` [Analog 13c], the IC50 in data set [1] is not below 100 µM. For the same molecule, the “Inhibition of cytokinesis (nuclei to cell ratio, N/C)” value in data set [3] (40 μM) was “no cytokinesis inhibition”.
On to `CCCCN(CCC/N=C(\C)c1c(O)c2ccccc2oc1=O)Cc1cccc(OC)c1` [Analog 19, 3-(N-(N’-Butyl-N’−3-methoxybenzyl-3-aminopropyl)ethanimidoyl)-4-hydroxy-2H-chromen-2-one], for which the IC50 in data set [1] is not below 100 µM.
On the same count and under the same terms, the result for `CCOCCC/N=C(\C)c1c(O)c2ccccc2oc1=O` [Analog 5d, 3-(N-(3-Ethoxypropyl)ethanimidoyl)-4-hydroxy-2H-chromen-2-one] reads not below 100 µM.
Turning to `C/C(=N\Cc1cccc(C)c1)c1c(O)c2ccccc2oc1=O` [JB069], the “Selectivity (cardiac vs. skeletal myosin inhibition)” value in data set [4] is “cardiac-selective”.
For `COc1ccc(COCCC/N=C(\C)c2c(O)c3ccccc3oc2=O)cc1` [Analog 13b], in data set [5], the Selectivity x/y is not below 2.0. This molecule also yielded an IC50 in data set [1] not below 100 µM.
“3-(N-butylethanimidoyl)-4-hydroxy-2H-chromen-2-one [BHC, reference compound]”: the Kinetic solubility in data set [2] (nephelometry in PBS (pH 7.4) containing 2.5% DMSO) is listed as 607 ± 2 μm.
Regarding `COc1cccc(C/N=C(\C)c2c(O)c3ccccc3oc2=O)c1` [Analog 6a, 4-Hydroxy-3-(N-(3-methoxybenzyl)ethanimidoyl)-2H-chromen-2-one], the half-inhibitory concentration (IC50) in data set [1] was not below 100 µM.
In the case of `Cc1ccc2c(c1)C(=O)[C@]1(O)CCN(c3ccccc3)C1=N2` [Blebbistatin, blebbistatin, reference compound], the “Inhibition of cytokinesis (nuclei to cell ratio, N/C)” value in data set [3] (positive control, 10 μM) is given as “inhibited cytokinesis”.
Molecule `CCOCC/N=C(\C)c1c(O)c2ccccc2oc1=O` [Analog 5b, 3-(N-(2-Ethoxyethyl)ethanimidoyl)-4-hydroxy-2H-chromen-2-one] showed a concentration for half-maximal inhibition (IC50) in data set [1] not below 100 µM.
For the molecule `C/C(=N\Cc1ccncc1)c1c(O)c2ccccc2oc1=O` [JB031], in data set [6], the half-life for hydrolysis was 3.5 ± 0.5 days.
`Cc1ccc2c(c1)C(=O)[C@]1(O)CCN(c3ccc(N)cc3)C1=N2` [para-aminoblebbistatin, reference compound]: the “Inhibition of cytokinesis (nuclei to cell ratio, N/C)” value in data set [3] (positive control, 20 μM) is on record as “inhibited cytokinesis”.
`COc1cc(/C=C/C(=O)c2c(O)c3ccccc3oc2=O)ccc1O` [Analog 20, 4-Hydroxy-3-(3-(4-hydroxy-3-methoxyphenyl)-1-oxo-2-propen-1-yl)-2H-1-Benzopyran-2-one]: the IC50 in data set [1] was not below 100 µM.
As to `C/C(=N\Cc1ccc(C)cc1)c1c(O)c2ccccc2oc1=O` [JB060], the “Selectivity (cardiac vs. skeletal myosin inhibition)” value in data set [4] was “skeletal-selective”.
For the molecule `CCOCCC/N=C/c1c(O)c2ccccc2oc1=O` [Analog 8a, 3-(N-(3-Ethoxypropyl)methanimidoyl)-4-hydroxy-2H-chromen-2-one], in data set [1], the IC50 was not below 100 µM.

(Values after paper PMC9889102 (European journal of medicinal chemistry, 2022).)
